Results gathered from unrelated publications.
Cell line: A549
Effect on: cell growth or viability

Compound	method	time	IC50
C(=N\Nc1cc(N/N=C/c2ccc3ccccc3n2)ncn1)/c1ccc2ccccc2n1	MTT	48 h	16.7 µM
CC(C)[C@@H]1NC(=O)[C@@H](CCCCN)NC(=O)[C@H]([C@@H](C)O)NC(=O)[C@@H](CCCN)NC(=O)[C@H](Cc2ccccc2)NC(=O)[C@@H](Cc2ccccc2)NC1=O	ATP luminescence	72 h	> 100 µM
CN(C)C(=O)Nc1nc2ccc(Br)cc2c(=O)n1-c1ccccc1	MTT	48 h	31.1 µM
COc1cc(C=NNC(=O)c2cc(-c3ccccc3)n(-c3ccc(S(N)(=O)=O)cc3)n2)cc(OC)c1OC	fluorescence	48 h	18.8 µM
OC1CCN(c2ccc(/C=N/NC(=S)NCCc3ccccc3)cc2)CC1	MTT	24 h	1.33 µM
O=C(Cn1cc(COc2ncnc3[nH]cnc23)nn1)Nc1ccc(O)cc1	MTT	–	26 µM
NNc1nc2c(Cl)cc(Cl)cc2c(=O)n1-c1ccc(F)cc1	MTT	48 h	80 µM
NS(=O)(=O)c1ccc(-n2nc(C(=O)NN=Cc3cccnc3)cc2-c2ccccc2)cc1	fluorescence	48 h	24.6 µM
O=C(Nc1ccc(F)cc1)Nc1nc2cc(-c3ccc4ncn(Cc5ccccc5)c(=O)c4c3)ccc2s1	MTT	72 h	2.83 µM
Cc1ccc(NC(=O)Nc2ccc(-c3ccc4ncn(Cc5ccccc5)c(=O)c4c3)cn2)cc1	CCK-8	72 h	> 10 µM
CC(=O)O[C@@]12CO[C@@H]1C[C@H](O)[C@@]1(C)C(=O)[C@H](O)C3=C(C)[C@@H](OC(=O)[C@H](O)[C@@H](NC(=O)OC(C)(C)C)c4ccccc4)C[C@@](O)([C@@H](OC(=O)c4ccccc4)[C@H]21)C3(C)C	MTT	24 h	> 60 µg/mL
COc1cc(C2C3=C(Nc4nc(SC)[nH]c(=O)c42)c2ccccc2C3=O)ccc1O (stereo not shown)	MTT	72 h	> 1000 µM
O=C(C=Cc1ccc(OCCCOc2ccc(C=CC(=O)c3cccs3)cc2)cc1)c1cccs1	MTT	48 h	92.4 µM
CCCCC(=O)Nc1ccc(-c2ccc3ncn(CCCC)c(=O)c3c2)cn1	CCK-8	72 h	0.87 µM
C(=N\Nc1cc(N/N=C/c2cccc3cccnc23)ncn1)/c1cccc2cccnc12	MTT	48 h	14.8 µM
COc1ccc(CNc2ccc(C(=O)O)cc2)cc1OC	resazurin	72 h	> 100 µM
CCCCn1cnc2ccc(-c3ccc(NC(=O)NCc4ccccc4)nc3)cc2c1=O	CCK-8	72 h	0.38 µM
NNc1nc2c(Cl)cc(Cl)cc2c(=O)n1-c1ccccc1	MTT	48 h	> 200 µM
CCCn1cnc2ccc(-c3ccc(N4CCCCCC4=O)nc3)cc2c1=O	CCK-8	72 h	> 10 µM
CC(C)[C@H](NC(=O)[C@H](Cc1c[nH]c2ccccc12)NC(=O)[C@H](Cc1c[nH]cn1)NC(=O)[C@H](CCCNC(=N)N)NC(=O)[C@H](CCCNC(=N)N)NC(=O)[C@H](Cc1c[nH]c2ccccc12)NC(=O)[C@H](Cc1c[nH]c2ccccc12)NC(=O)[C@H](Cc1c[nH]cn1)NC(=O)[C@H](Cc1c[nH]c2ccccc12)NC(=O)[C@H](CCCNC(=N)N)NC(=O)[C@@H](N)CCCCN)C(=O)N[C@H](C(=O)N[C@@H](Cc1c[nH]c2ccccc12)C(N)=O)C(C)C	MTT	24 h	106 µM
CC(C)[C@@H]1NC(=O)[C@@H](CCCNC(=N)N)NC(=O)[C@H]([C@@H](C)O)NC(=O)[C@@H](CN)NC(=O)[C@H](Cc2ccccc2)NC(=O)[C@@H](Cc2ccccc2)NC1=O	ATP luminescence	–	79.8 µM
CCC(=O)Nc1nc2cc(-c3ccc4ncn(Cc5ccccc5)c(=O)c4c3)ccc2s1	MTT	72 h	> 20 µM
O=C(N[C@@H](CSCc1ccc([N+](=O)[O-])cc1)C(=O)NO)c1ccccc1	MTT	48 h	48.2 µM
COc1cccc(CNc2ccc(C(=O)O)cc2)c1	resazurin	72 h	> 100 µM
CCCCn1cnc2ccc(-c3ccc(NC(=O)NC(C)(C)C)nc3)cc2c1=O	CCK-8	72 h	> 10 µM
COc1ccc(C=NNC(=O)c2cc(-c3ccccc3)n(-c3ccc(S(N)(=O)=O)cc3)n2)cc1OC	fluorescence	48 h	15.5 µM

Compound	method	time	IC50
Cc1cc(NS(=O)(=O)c2ccc(NC(=O)/C(C#N)=C/c3ccncc3)cc2)no1	MTT	48 h	196 µM
CCCCC(=O)Nc1ccc(-c2ccc3ncn(CCC)c(=O)c3c2)cn1	CCK-8	72 h	0.11 µM
COc1cc([C@@H]2c3cc4c(cc3[C@@H](O[C@@H]3O[C@@H]5CO[C@@H](C)O[C@H]5[C@H](O)[C@H]3O)[C@H]3COC(=O)[C@H]23)OCO4)cc(OC)c1O	SRB	72 h	0.3 µM
COc1ccc(NC(=O)Nc2nc3cc(-c4ccc5ncn(CCN(C)C)c(=O)c5c4)ccc3s2)cc1	MTT	72 h	5.46 µM
O=C(O)c1ccc(NCc2cc(Br)ccc2O)cc1	resazurin	72 h	> 100 µM
COc1cccc(NC(=O)Nc2nc3cc(-c4ccc5ncn(CCN6CCOCC6)c(=O)c5c4)ccc3s2)c1	MTT	72 h	1.14 µM
C/C(=N\C1CCCCC1/N=C(\C)c1c(O)c2ccccc2oc1=O)c1c(O)c2ccccc2oc1=O (stereo not shown)	MTT	48 h	6.56 µM
CC(C)CCn1cnc2ccc(-c3ccc4sc(NC(=O)Nc5ccc(F)cc5)nc4c3)cc2c1=O	MTT	72 h	2.39 µM
CC(C)CNC(=S)N/N=C/c1cccc2cc3ccccc3nc12	MTT	48 h	> 50 µM
CN1CCc2c(c3ccccc3n2Cc2ccc(C(=O)NO)cc2)C1	CCK-8	48 h	27.8 µM
COc1ccccc1CNc1ccc(C(=O)O)cc1	resazurin	72 h	> 100 µM
Cc1cccc(C)c1NC(=S)N/N=C/c1ccc(N2CCC(O)CC2)cc1	MTT	24 h	1.56 µM
O=C(O)c1ccc(NCc2ccccc2)cc1	resazurin	72 h	> 100 µM
COc1cccc2c1C(=O)c1c(O)c3c(c(O)c1C2=O)C[C@@](O)(C(=O)CO)C[C@@H]3O[C@H]1C[C@H](N)[C@H](O)[C@H](C)O1	MTT	48 h	5.95 µM
CCCCn1cnc2ccc(-c3ccc(NC(C)=O)nc3)cc2c1=O	CCK-8	72 h	> 10 µM
C/C(=N\c1nc(N)nc(/N=C(\C)c2c(O)c3ccccc3oc2=O)n1)c1c(O)c2ccccc2oc1=O	MTT	48 h	5.58 µM
CC(C)NC(=O)Nc1nc2cc(-c3ccc4ncn(Cc5ccccc5)c(=O)c4c3)ccc2s1	MTT	72 h	> 20 µM
O=c1[nH]cc(F)c(=O)[nH]1	MTT	48 h	42.5 µM
NNc1nc2ccc(Br)cc2c(=O)n1-c1ccc(F)cc1	MTT	48 h	63.9 µM
C/C(=N/NC(=O)c1cn(-c2ccccc2)nc1-c1ccc(Br)cc1)c1c(O)cc(C)oc1=O	MTT	48 h	140 µM
COC(=O)c1cc(C(C)=NNc2nc(-c3ccc(C)cc3)cs2)ccc1O	MTT	96 h	9.61 µM
O=C(Nc1ccc(-c2ccc3ncn(Cc4ccccc4)c(=O)c3c2)cn1)C1CCCC1	CCK-8	72 h	> 10 µM
O=C(Nc1ccc(F)cc1)Nc1nc2cc(-c3ccc4ncn(CC5CC5)c(=O)c4c3)ccc2s1	MTT	72 h	2.48 µM
Cc1ccc(CNC(=S)N/N=C/c2ccc(N3CCC(O)CC3)cc2)cc1	MTT	24 h	3.28 µM
O=C(Nc1ccc(Cl)cc1)Nc1nc2cc(-c3ccc4ncn(CCN5CCOCC5)c(=O)c4c3)ccc2s1	MTT	72 h	> 20 µM
CNC(=S)N/N=C/c1cccc2cc3ccccc3nc12	MTT	48 h	26.9 µM
